Test results as given in ChEMBL document CHEMBL1129236, “Synthesis and structure-activity relationships of phenylenebis(methylene)-linked bis-tetraazamacrocycles that inhibit human immunodeficiency virus replication. 2. Effect of heteroaromatic linkers on the activity of bicyclams” (J Med Chem, 1996).

Legend:
[1] = tested on: Human immunodeficiency virus 1; assay: Effective concentration against HIV-1(IIIB) replication in MT-4 cells; type: functional, organism-based; details: Human immunodeficiency virus 1, MT4
Method in brief: (§1)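 MT-4 cells were infected with HIV-1 (III_B) or HIV-2 (ROD) at MOI 0.01 (100 CCID₅₀), or mock-infected, run in parallel. Cells were exposed to various compound concentrations and grown 5 days, then viable cells were counted by MTT colorimetry. EC₅₀ protects 50% of infected cells from cytopathicity; CC₅₀ cuts mock-infected viability by 50%. Values are averages of several experiments.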

MT4 = assay: Concentration required to reduce the viability of mock infected cells by 50%; type: functional; details: Homo sapiens; method in brief: as §1
[2] = tested on: Human immunodeficiency virus 2; assay: Effective concentration against HIV-2(ROD) replication in MT-4 cells; type: functional, organism-based; details: Human immunodeficiency virus 2, MT4; method in brief: as §1
[3] = pKa was reported; type: physicochemical
Method in brief: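 Potentiometric titration: a 0.1 mM aqueous solution with 4 equiv HClO₄ at 25 °C, I = 0.1 M (NaClO₄), was titrated with 0.1 M NaOH. The electrode was calibrated with pH 4.00 and 7.00 buffers. UV spectra (400–200 nm, 1 cm path) were also taken at 0.17 mM across pH 1–7, with pH set by HClO₄ in 0.1 M NaClO₄.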

EC50 [1]	EC50 [2]	pKa [3]	SMILES	CC50 (MT4)
16400 nM	16400 nM	–	c1cc(CN2CCCNCCNCCCNCC2)cc(CN2CCCNCCNCCCNCC2)n1	17 µM
39.8 nM	20 nM	–	c1ccc(-c2cc(CN3CCCNCCNCCCNCC3)cc(CN3CCCNCCNCCCNCC3)n2)cc1	> 203 µM
26.1 nM	17.4 nM	–	c1ncc(CN2CCCNCCNCCCNCC2)nc1CN1CCCNCCNCCCNCC1	> 203 µM
908 nM	2190 nM	–	c1cc(CN2CCCNCCNCCCNCC2)ncc1CN1CCCNCCNCCCNCC1	18 µM
139000 nM	106000 nM	–	c1nc(CN2CCCNCCNCCCNCC2)cnc1CN1CCCNCCNCCCNCC1	> 203 µM
24.5 nM	65.4 nM	–	c1cc(CN2CCCNCCNCCCNCC2)nc(CN2CCCNCCNCCCNCC2)c1	> 409 µM
31.6 nM	71 nM	–	c1ncc(CN2CCCNCCNCCCNCC2)cc1CN1CCCNCCNCCCNCC1	> 395 µM
–	–	–	c1cc(CN2CCCNCCNCCCNCC2)cc(CN2CCCNCCNCCCNCC2)c1	> 421 µM
> 200000 nM	> 200000 nM	–	O=C(O)c1cc(CN2CCCNCCNCCCNCC2)ccc1CN1CCCNCCNCCCNCC1	> 200 µM
–	–	< 3	c1ccc(C2CCNCCNCCCNCCN2)nc1 (centres undefined)	–
> 203000 nM	> 203000 nM	–	O=C(O)c1cc(CN2CCCNCCNCCCNCC2)cc(CN2CCCNCCNCCCNCC2)c1	> 200 µM
3770 nM	4270 nM	–	c1ccc2c(CN3CCCNCCNCCCNCC3)cc(CN3CCCNCCNCCCNCC3)nc2c1	> 419 µM
682 nM	590 nM	–	COC(=O)c1cc(CN2CCCNCCNCCCNCC2)ccc1CN1CCCNCCNCCCNCC1	> 198 µM
–	–	–	c1ccc(-c2cc(CN3CCCNCCNCCCNCC3)cc(CN3CCCNCCNCCCNCC3)c2)cc1	> 198 µM
46.8 nM	39 nM	–	Nc1cc(CN2CCCNCCNCCCNCC2)cc(CN2CCCNCCNCCCNCC2)c1	> 194 µM
157 nM	78.6 nM	–	c1ccc2c(CN3CCCNCCNCCCNCC3)cc(CN3CCCNCCNCCCNCC3)cc2c1	207 µM
–	–	5.32	c1ccc(CCC2CNCCNCCCNCCNC2)nc1	–
–	–	3.6	Oc1cccnc1C1CCNCCNCCCNCCN1 (centres undefined)	–
187 nM	93.4 nM	–	Nc1cc(CN2CCCNCCNCCCNCC2)ccc1CN1CCCNCCNCCCNCC1	> 179 µM
–	5.9 nM	–	c1cc(CN2CCCNCCNCCCNCC2)ccc1CN1CCCNCCNCCCNCC1 [PLERIXAFOR]	> 421 µM
